The results in this text go back to ChEMBL document CHEMBL4513216, “Probing the Open Global Health Chemical Diversity Library for Multistage-Active Starting Points for Next-Generation Antimalarials” (ACS Infect Dis, 2020).

Each structure is given as a SMILES string.

The series is described as follows: Toxicity liver stage against HepG2, at 10uM. In kind it is cell-based. The arrangement: test concentration 10 uM, cell line HepG2-A16-CD81EGFP. Conditions: human, HepG2-A16-CD81EGFP cells; read-out: INHIBITION
In short, it runs like this: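 Uninfected HepG2-A16-CD81EGFP cells, 3 × 10^3 per well, 1536-well, plated on prespotted compound at 10 μM final, parasite-free screening media added to match infected plates; puromycin 10 μM positive, DMSO 0.5% negative; run in parallel with 48 h PbLuc assay at 37 °C, 5% CO2; viability by CellTiter-Glo luminescence, normalized to controls.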
As to `Cn1cccc1C(=O)N1CCc2ccc(=O)n(C)c2CC1`, the cytotoxicity at 10 µM was -0.756%.

Regarding `CN(C)C(=O)CN1CCN(c2ccnc3c(F)ccc(F)c23)CC1`, the cytotoxicity at 10 µM was 4.44%.

Consider `O=C(CCC1CCN(C2CCSCC2)CC1)NCC1CCCO1` (stereo not given), for which the cytotoxicity at 10 µM is 8.73%.

For the compound `CCC[C@H]1CN(c2nc(CO)cs2)C[C@@H]1NC(=O)C1CCC1`, the cytotoxicity at 10 µM is 6.07%.

As for `CCNC(=O)[C@H]1CN(Cc2ccccc2)C[C@@H]1C(=O)c1ccccc1`, the cytotoxicity at 10 µM worked out at 3.08%.

Consider `CCC(C(=O)NCc1nc(C)cc(C(F)(F)F)n1)n1cccn1` (stereo not given), for which the cytotoxicity at 10 µM is -17.1%.

Consider `C[C@@H]1CN(Cc2ccc(C(F)(F)F)cc2F)CC[C@]1(C)O`, for which the cytotoxicity at 10 µM was found to be 4.54%.

Take `COc1ccc2c(ccn2CC(=O)NC[C@@H]2CCCN3CCCC[C@H]23)c1`: the cytotoxicity at 10 µM was -4.56%.

As to `CC(C)N(CCO)C(=O)C1CCC(=O)N(Cc2ccc(Cl)cc2)C1` (stereo not given), the cytotoxicity at 10 µM is -4.9%.

For `Cc1nsc(N2CCN(CC(=O)NCc3cccnc3)CC2)n1`, the cytotoxicity at 10 µM was -4.52%.

In the case of `COc1ccc(NC(C)C(=O)N2CCN(Cc3ccccc3)CC2)cn1` (stereo not given), the cytotoxicity at 10 µM was determined as 1.26%.

Turning to `O=C(NCCCO)Nc1cccc(C[S+]([O-])c2ccccc2)c1` (stereo not given), the cytotoxicity at 10 µM stood at 0.0964%.

As to `CCC(CNC(=O)NCc1cc[nH]n1)N1CCCC1` (stereo not given), the cytotoxicity at 10 µM is -3.65%.

For `CCC(C)Sc1nncn1-c1ccc(OC)nc1` (stereo not given), the cytotoxicity at 10 µM was -1.35%.

Regarding `CC(C)c1noc(CNc2ccccc2CC(=O)N(C)C)n1`, the cytotoxicity at 10 µM was -10.6%.

With `CCOc1cccc(CNc2ccccc2Cl)c1O`, the cytotoxicity at 10 µM was -2.52%.

On to `CCCOC(C)C(=O)NCc1cc2n(n1)CCCN(C1CCCCC1)C2` (stereo not given), for which the cytotoxicity at 10 µM is 2.5%.

`COC(=O)CNC(=O)C(C(C)C)n1cnc2cc(F)c(F)cc21` (stereo not given): the cytotoxicity at 10 µM was 2.76%.

Take `CN(C)Cc1cnc2n1CCN(C(=O)Cc1ccc(F)cc1)CC2`: the cytotoxicity at 10 µM is -8.96%.

For `CS(=O)(=O)NCC1CCCN(C(=O)COCC2CC2)C1` (stereo not given), the cytotoxicity at 10 µM worked out at 4.28%.

For the compound `CCC[C@@H]1CN(C(=O)CCc2ccco2)C[C@H]1NS(C)(=O)=O`, the cytotoxicity at 10 µM is -3.73%.

Take `CNC(=O)CN1C(=O)CN(C(=O)COC)CCC(OC)c2ccccc21` (stereo not given): the cytotoxicity at 10 µM is -8.12%.

Turning to `CN1[C@@H]2CC[C@H]1CN(C(=O)c1sccc1S(N)(=O)=O)CC2`, the cytotoxicity at 10 µM was determined as 1.95%.

Regarding `CN(C)C(=O)C1CCN(Cn2nc(-c3ccc(F)cc3)oc2=O)CC1`, the cytotoxicity at 10 µM is -2.06%.

As to `Cc1cnc(N2C[C@@H]3CCN(CC(=O)N(C)C)C(=O)[C@H]3C2)nc1`, the cytotoxicity at 10 µM was -19%.

For the compound `CCCc1nnc(N(C)CC2CCN(CC(C)C)C2)o1` (stereo not given), the cytotoxicity at 10 µM is -1.41%.

`O=C(CCC(F)(F)F)N1CCCC(c2ncc[nH]2)C1` (stereo not given): the cytotoxicity at 10 µM came out at 2.14%.

As to `CC(NCC1CCN(CCO)CC1)c1ccc(OC(F)(F)F)cc1` (stereo not given), the cytotoxicity at 10 µM was -15.1%.

Take `O=C(Nc1cc(C(F)(F)F)c[nH]c1=O)C1CCCO1` (stereo not given): the cytotoxicity at 10 µM was -0.37%.

Take `CCCS(=O)(=O)N1CCN(c2cc(-n3cnc(C)c3C)nc(C)n2)CC1`: the cytotoxicity at 10 µM was -8.51%.

With `Cc1nc(C(=O)N2CCN(C(=O)C3CCC3)[C@@H]3CS(=O)(=O)C[C@@H]32)cs1`, the cytotoxicity at 10 µM worked out at 12.5%.

In the case of `CN(CCSc1ccccc1)C(=O)c1cn2c(n1)CNCC2`, the cytotoxicity at 10 µM was -47.4%.

As for `Cc1noc(C)c1C(=O)N(C)C(C)c1cccnc1` (stereo not given), the cytotoxicity at 10 µM was 0.363%.

As for `CN(Cc1ccsc1)C(=O)c1ccc(C2CCCO2)s1` (stereo not given), the cytotoxicity at 10 µM came out at 7.9%.

Turning to `CN(CCn1cnc(-c2ccccc2)c1-c1ncc[nH]1)S(C)(=O)=O`, the cytotoxicity at 10 µM came out at 1.87%.

In the case of `CCOc1ccccc1CCn1cc2[nH]cccc-2c1=O`, the cytotoxicity at 10 µM worked out at 13.6%.

Turning to `CC(C)C(=O)Nc1cc(C(=O)NC2CC(C)(C)NC(C)(C)C2)nn1C`, the cytotoxicity at 10 µM is -7.04%.

Take `Cc1cc(C)n(CC2CN(Cc3noc(C4CC4)n3)CCO2)n1` (stereo not given): the cytotoxicity at 10 µM was found to be 2.79%.

As to `Cn1ccnc1SCCNC(=O)c1cc(S(N)(=O)=O)ccc1F`, the cytotoxicity at 10 µM was -3.45%.

With `O=C(NCC1CCCCC1)N1C[C@@H]2C[C@H](C(=O)N3CCCC3)[C@H](C1)O2`, the cytotoxicity at 10 µM was -2.48%.

With `CCNc1ccnc(N2CCN(Cc3ncccc3C)CC2)n1`, the cytotoxicity at 10 µM is -5.59%.

As for `Cc1cc(C(=O)N2CC[C@@]3(O)CCN(S(C)(=O)=O)C[C@H]3C2)c(C)n1C`, the cytotoxicity at 10 µM is -8%.

For `Cc1cc(C(=O)N2C[C@@H]3COC[C@]3(c3nnc(C(C)C)o3)C2)on1`, the cytotoxicity at 10 µM is -2.52%.

For the compound `Cc1ccc(C)c(C(NC(=O)C(C)(C)C)c2cccnc2)c1` (stereo not given), the cytotoxicity at 10 µM is -3.7%.

As for `COCc1ncc(CN2CCC3(CCNCC3)CC2)cn1`, the cytotoxicity at 10 µM is -139%.

As for `COc1ccnc(N2CCC(OCCN3CCCCC3)C2)n1` (stereo not given), the cytotoxicity at 10 µM was -44.9%.

As to `COc1cccc(CN2CCCC(Cn3nc(C)nc3C)C2)c1` (stereo not given), the cytotoxicity at 10 µM is -13.4%.

Take `CC(C)CS(=O)(=O)CC(=O)N(C)Cc1ccc(OC(F)F)cc1`: the cytotoxicity at 10 µM was 1.13%.

On to `Cc1ccc(C(=O)N2CC(=O)N(Cc3ccco3)CC(O)C2)cc1` (stereo not given), for which the cytotoxicity at 10 µM was -0.817%.

Regarding `N#CCCN(CCC#N)C(=O)CN1CCCC1Cc1cccc(F)c1` (stereo not given), the cytotoxicity at 10 µM is -10.5%.

As for `CCN(CC)CCSc1nnc(N2CCN(c3ccc(F)cc3)CC2)s1`, the cytotoxicity at 10 µM was -5.12%.

On to `N#Cc1ccc(Cl)cc1NCC1CCOC1` (stereo not given), for which the cytotoxicity at 10 µM came to 3.09%.

Regarding `CNC(=O)C1Cn2ccnc2C2(CCN(Cc3nccs3)CC2)O1` (stereo not given), the cytotoxicity at 10 µM is -67.2%.

Take `CCOCCn1nc(C)cc1C(=O)N1CC(C)(C)[C@@](C)(O)C1`: the cytotoxicity at 10 µM was determined as 0.301%.

As to `CC(=O)NCCc1cn(-c2cc(F)ccc2C)cn1`, the cytotoxicity at 10 µM was -1.47%.

Turning to `CCn1ncnc1CN1CCOC(Cc2cccc3ccccc23)C1` (stereo not given), the cytotoxicity at 10 µM is 2.53%.

On to `Cc1ncc(-c2ccncc2)c(C2CCN(C(=O)c3ccno3)CC2)n1`, for which the cytotoxicity at 10 µM was 2.08%.

Regarding `CCn1cnnc1CNC(=O)N(C)Cc1cccc(Cl)c1Cl`, the cytotoxicity at 10 µM is -16.2%.

On to `CN1CCC(c2cncc(Cl)n2)CC1`, for which the cytotoxicity at 10 µM is 0.752%.

For the compound `CN1CCN(C)c2cc(NC(=O)c3cc[nH]n3)ccc2C1`, the cytotoxicity at 10 µM was -10.9%.

On to `Cc1nnc(N2CC[C@H]3C[C@H](C(=O)N(C)C)O[C@@H]3C2)s1`, for which the cytotoxicity at 10 µM is -80.9%.

As to `O=C(NCCN1CCCC1)C1(c2ccc(Cl)cc2)CCOCC1`, the cytotoxicity at 10 µM is -2.16%.

`CCn1cnnc1CNC(=O)c1cc(Cl)ccc1O`: the cytotoxicity at 10 µM stood at 2.17%.

Regarding `CC(C)C(=O)N1CCC2(CC1)COCCN2Cc1ccc(F)cc1`, the cytotoxicity at 10 µM is -60.9%.

For the compound `CNS(=O)(=O)CCn1cc(-c2ccc(NC(C)=O)cc2)nn1`, the cytotoxicity at 10 µM is -4.5%.

`NC(=O)CC1CCN(C(=O)c2cccn2Cc2cccs2)CC1`: the cytotoxicity at 10 µM is -7.19%.

In the case of `CC(=O)Nc1ccsc1C(=O)N1CC[C@H]2CC[C@@H](C1)N2C`, the cytotoxicity at 10 µM is -1.47%.

For the compound `Cn1cc(C2COC3(CCN(C(=O)c4ccsc4)CC3)C2)cn1` (stereo not given), the cytotoxicity at 10 µM was -67%.

`O=C(c1ccco1)N1CC[C@@H]2CN(C3CCOCC3)CCO[C@@H]2C1`: the cytotoxicity at 10 µM is -112%.

`Cc1ccc(C(=O)Nc2cccc3c2C(=O)NC3)c(C)n1`: the cytotoxicity at 10 µM was found to be 0.102%.

`CNc1ncc(CN(C)Cc2cc(O)c3cc(F)ccc3n2)cn1`: the cytotoxicity at 10 µM was 1.95%.

Take `Cc1noc(CCCC(=O)NCC2CCS(=O)(=O)C2)n1` (stereo not given): the cytotoxicity at 10 µM was -16.4%.

With `Cc1cc(N(C)C)nc(C2(C)CCCN2C(=O)c2ccn(C)n2)n1` (stereo not given), the cytotoxicity at 10 µM was -1.06%.

Regarding `Cc1nn(C)c(C)c1C1CCCN1C(=O)c1ccc(N(C)C)nc1` (stereo not given), the cytotoxicity at 10 µM was -7.19%.

For `CCc1nnc2n1CCN(C(=O)c1ccc3nc(C)c(C)nc3c1)C2`, the cytotoxicity at 10 µM was -10.9%.

`Cc1nccn1C1CCCN(C(=O)c2cccc3c2OCO3)C1` (stereo not given): the cytotoxicity at 10 µM was -14.1%.

In the case of `CC(=O)N1CCO[C@@H]2CN(C(=O)c3cc(C)oc3C)CC[C@@H]2C1`, the cytotoxicity at 10 µM is 10.5%.

For `COc1cccc(C(=O)N2CCCC2c2ncc3c(n2)CCN(C)C3)c1` (stereo not given), the cytotoxicity at 10 µM was -9.41%.

On to `Cc1ccc(C(=O)O)c(N2CC(C)(C)[C@@](C)(O)C2)n1`, for which the cytotoxicity at 10 µM came out at 4.5%.

Turning to `CCCc1nc(C)cc(N2CCC3(CCC(=O)N(C4CC4)C3)CC2)n1`, the cytotoxicity at 10 µM is -5.31%.

For `COc1ccc(-c2nc(C#N)c(N(C)C)o2)cc1S(=O)(=O)N1CCCC1`, the cytotoxicity at 10 µM was -0.773%.

Regarding `CSc1sc(NC(=O)C2CCCN(C(N)=O)C2)nc1C` (stereo not given), the cytotoxicity at 10 µM amounted to 6.08%.

Regarding `CCCC(=O)N1CCC(Cc2ccccc2-c2ccccc2)(C(N)=O)C1` (stereo not given), the cytotoxicity at 10 µM is -23.6%.

Consider `O=c1c2c[nH]c(N3CCCC3)nc-2cn1C1CCS(=O)(=O)C1` (stereo not given), for which the cytotoxicity at 10 µM amounted to 1.09%.

For the compound `CCOC(=O)c1ccc(CNC(=O)c2ccon2)o1`, the cytotoxicity at 10 µM came to 8.64%.

Regarding `CCOc1ccccc1N1CCN(C(=O)c2cc[nH]n2)CC1`, the cytotoxicity at 10 µM was -11%.

Consider `Cc1nsc(C(=O)NCCc2ccccc2)n1`, for which the cytotoxicity at 10 µM was found to be 4.28%.

For `CC=C(C)C(=O)NS(=O)(=O)c1ccc(C(F)(F)F)cn1`, the cytotoxicity at 10 µM is 3.95%.

For the compound `O=C(NCC1OCCc2cn(CC3CC3)nc21)c1ccsc1` (stereo not given), the cytotoxicity at 10 µM was found to be 6.69%.

As to `Cc1cc(C)c2c(N3CCC(C(=O)N4CCCC4)CC3)ncnc2n1`, the cytotoxicity at 10 µM is -0.218%.

As for `CC(C)c1nc2c(n1C)CCN(CC(=O)Nc1nncs1)C2`, the cytotoxicity at 10 µM was -10.1%.

Turning to `Cc1ccc(-c2ccnc(NC(C)c3n[nH]c(=O)[nH]3)n2)c(C)n1` (stereo not given), the cytotoxicity at 10 µM is 1.33%.

Take `Cc1nc(CN2CCCC(Cn3cc(CCO)nn3)C2)c[nH]1` (stereo not given): the cytotoxicity at 10 µM is -21.1%.

`CCn1ncc2c1CCCC2NCc1ccccc1N1CCOCC1` (stereo not given): the cytotoxicity at 10 µM is -7.66%.

On to `O=C1CNCC(C(=O)N2CC(Oc3ccccc3Cl)C2)N1` (stereo not given), for which the cytotoxicity at 10 µM is 10.9%.
